Test results taken from paper PMC10023369 (ACS chemical biology, 2023).
Read-outs that look alike come from different tables or passages of the source. Where a SMILES comes first, the peptide text is derived from it. The star is where a group is joined. Cbz = O=C(OCc1ccccc1)*

What was measured:
H3K27me3 = H3K27me3 levels by western blot in DB cells; type: cell-based, human; details: 3 μM for 96 hr
Method in brief: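 H3K27me3 by western blot: DB cells seeded at 50,000 cells/well and treated with 3 μM test compound or DMSO for 96 hr. PBS-washed cells lysed in Cytobuster with protease inhibitors and benzonase. Samples boiled with reducing Laemmli buffer, separated on 4–15% gels, transferred to PVDF. Densitometry normalized to GAPDH and expressed relative to DMSO.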

DB cells [1] = assay: DB cell proliferation analysis; type: cell-based, human; details: for Reduction of cell growth compared to DMSO: 0.5 μM, 12 days
Method in brief: (§1)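 DB cells in RPMI 1640 with 10% FBS (37 °C, 5% CO₂), seeded at 100K cells/mL in 12-well plates. Dosed with 0.01–10 μM or 0.5 μM test compound, or DMSO. Every 3 days, media exchanged, cells split back to seeding density and re-dosed, for up to 12 days. Trypan blue automated counts gave cells/mL and % viability. % proliferation relative to DMSO at each time point; EC50 from four-parameter log(inhibitor) fit.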

[2] = target: PRC2 components EED and EZH2^WT/EZH2^Y641N (Homo sapiens, UniProt O75530+P40337); assay: Degradation of PRC2 components by western blot in DB cells; type: cell-based; details: for Degradation of EED and EZH2^WT/EZH2^Y641N at 96 hr: DB cells, 3 μM for 96 hr
[3] = test system: triple negative breast cancer (TNBC) cells; details: cited from earlier work
tumor growth = details: once daily intraperitoneal administration, 150 mg/kg; cited from earlier work
[4] = target: biotinylated EED and His-VHL (Homo sapiens, UniProt O75530+P40337); assay: TR-FRET ternary complex formation assay; type: binding; details: EED-biotin and His-VHL, dose response up to 10 μM
Sequence of biotinylated EED and His-VHL (O75530 whole entry, the tested form may be a part): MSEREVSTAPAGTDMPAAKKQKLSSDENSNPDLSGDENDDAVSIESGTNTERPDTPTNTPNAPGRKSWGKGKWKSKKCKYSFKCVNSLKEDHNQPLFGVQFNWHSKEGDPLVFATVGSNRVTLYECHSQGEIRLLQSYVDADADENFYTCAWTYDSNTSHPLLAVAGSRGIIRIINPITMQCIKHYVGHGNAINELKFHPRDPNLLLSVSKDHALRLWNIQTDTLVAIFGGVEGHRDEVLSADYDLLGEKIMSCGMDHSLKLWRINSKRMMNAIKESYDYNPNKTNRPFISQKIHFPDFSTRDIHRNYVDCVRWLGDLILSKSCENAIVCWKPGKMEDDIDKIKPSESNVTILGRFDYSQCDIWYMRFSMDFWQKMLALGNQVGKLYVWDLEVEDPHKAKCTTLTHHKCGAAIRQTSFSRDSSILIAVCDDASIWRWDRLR
Sequence of biotinylated EED and His-VHL (P40337 1-154): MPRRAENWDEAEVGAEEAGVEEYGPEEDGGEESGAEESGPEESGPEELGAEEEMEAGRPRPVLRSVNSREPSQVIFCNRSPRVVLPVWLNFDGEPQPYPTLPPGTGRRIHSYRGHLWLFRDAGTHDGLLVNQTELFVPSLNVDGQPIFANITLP
Method in brief: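 Ternary complex TR-FRET: biotinylated EED (residues 1–441, 160 nM) and His-VHL (residues 1–154, 320 nM) with Eu-streptavidin (2 nM) and ULight anti-6xHis (100 nM). Buffer: 20 mM Tris pH 7.5, 150 mM NaCl, Tween 20, 2 mM DTT, 1% DMSO. 10-point three-fold series from 10 μM; 4 h in dark. Read 665/615 ratio (320 nm excitation), minus no-compound wells. Technical triplicates; two independent experiments, standard error.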

[5] = Solubility observed in ternary complex assay; type: physicochemical; details: above 10 μM in ternary complex assay
EZH2^WT/EZH2^Y641N [6] = details: read-out: EZH2^WT/EZH2^Y641N DC50; DB cells; cited from earlier work
EED = EED (Homo sapiens, UniProt O75530); assay: EED degradation by western blot in DB cells; type: cell-based
Sequence of EED (O75530 whole entry): as the sequence (O75530 whole entry, the tested form may be a part) above
Method in brief: (§2)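 DB cells seeded at 800,000 cells/well and dosed from DMSO stock for 24 hr; dose–response 0.01–3 μM. Cells washed with PBS and lysed in Cytobuster with protease inhibitors and benzonase. Normalized lysate boiled with reducing Laemmli buffer, run on 4–15% gels, blotted to PVDF, detected by fluorescence or ECL. Band densitometry normalized to GAPDH, then to DMSO, gave % degradation; EED quantified from lower ~55 kDa band. DC50 from three-parameter fit; Dmax = % degradation at 3 μM, 24 hr.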

EZH2^WT/EZH2^Y641N [7] = assay: EZH2 degradation by western blot in DB cells; type: cell-based, human; details: % degradation at 3 μM after 24 hr
Method in brief: as §2

SUZ12 = SUZ12 degradation by western blot in DB cells; type: cell-based, human; details: % degradation at 3 μM after 24 hr
Method in brief: as §2

His-tagged EED = His-tagged EED (Homo sapiens, UniProt O75530); assay: EED binding TR-FRET assay; details: result in words
Sequence of His-tagged EED (O75530 whole entry): as the sequence (O75530 whole entry, the tested form may be a part) above
Method in brief: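 EED binding by TR-FRET displacement of a biotinylated EED ligand (15 nM). Mix held EED-6xHis (15 nM), ULight anti-6xHis antibody (10 nM) and Eu-W1024 streptavidin (2 nM). Test compounds run as 10-point dose–response, top final concentration 10 μM. IC50 from three biological replicates ± standard deviation.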

Caco-2 = Caco-2 permeability assay; type: in vitro ADME
DB cells [8] = assay: DB cell viability; type: cell-based, human; details: 12 days, top concentrations tested (5 – 10 μM)
Method in brief: as §1

## CS(=O)(=O)c1ccc(-c2cnc(NCc3ccco3)n3cnnc23)cc1 [EED226]
H3K27me3
  Decrease in H3K27me3 levels: 63%
DB cells [1]
  Reduction of cell growth compared to DMSO: 24%

## CC(C)C[C@@H](C=O)NC(=O)[C@H](CC(C)C)NC(=O)[C@H](CC(C)C)NC(=O)OCc1ccccc1 [MG132] (Cbz-Leu-Leu-Leu-aldehyde)
[2]; added prior to UNC7700 cell treatment
  Effect of proteasome inhibitor pretreatment on UNC7700 mediated PRC2 degradation: blocks PRC2 degradation

## Cc1cc(C)c(CNC(=O)c2cc(-c3ccc(N4CCN(CCNC(=O)CC56CC7CC(CC(C7)C5)C6)CC4)nc3)cc3c2cnn3C(C)C)c(=O)[nH]1 [MS1943]
[3]
  Anti-proliferative effect in TNBC cells: anti-proliferative
Tumor growth
  Tumor growth in vivo: suppresses tumor growth in vivo

## CCCc1cc(C)[nH]c(=O)c1CNC(=O)c1cc(-c2ccc(N3CCN(C(C)C)CC3)nc2)cc2c1cnn2C(C)C [UNC1999]
H3K27me3
  Decrease in H3K27me3 levels: 76%
DB cells [1]
  Reduction of cell growth compared to DMSO: 28%

## Cc1ncsc1-c1ccc(CNC(=O)[C@@H]2C[C@@H](O)CN2C(=O)[C@@H](NC(=O)CCCNC(=O)c2ccc(-c3cnc(NCc4ccco4)n4cnnc34)cc2)C(C)(C)C)cc1 [UNC6852]
[2]
  Degradation of EED and EZH2^WT/EZH2^Y641N at 96 hr: substantial degradation of EED and EZH2^WT/EZH2^Y641N
[4]
  PROTAC concentration at maximum peak height of ternary complex TR-FRET signal: around 1 μM
  Ternary complex TR-FRET signal, in words: signs of a bell-shaped curve
H3K27me3
  Decrease in H3K27me3 levels, in words: only a small decrease in H3K27me3 levels
DB cells [1]
  Reduction of cell growth compared to DMSO: 8%
[5]
  Solubility: poor solubility observed above this concentration
EZH2^WT/EZH2^Y641N [6]
  DC50: 670 ± 240 nM

## Cc1ncsc1-c1ccc(CNC(=O)[C@H]2C[C@@H](O)CN2C(=O)[C@@H](NC(=O)CCCNC(=O)c2ccc(-c3cnc(NCc4ccco4)n4cnnc34)cc2)C(C)(C)C)cc1 [UNC7043]
[4]
  Ternary complex TR-FRET signal, in words: do not show any increase in FRET signal

## Cc1ncsc1-c1ccc(CNC(=O)[C@@H]2C[C@@H](O)CN2C(=O)[C@@H](NC(=O)C2CC(NC(=O)c3ccc(-c4cnc(NCc5ccco5)n5cnnc45)cc3)C2)C(C)(C)C)cc1 (stereo partly drawn) [UNC7700]
EED; % degradation at 3 μM after 24 hr
  EED Dmax: 84%
EED; read-out: EED DC50, 24 hr, dose response 0.01–3 μM, western blot
  DC50: 111 nM
EZH2^WT/EZH2^Y641N [7]
  EZH2^WT/EZH2^Y641N Dmax: 86%
SUZ12
  SUZ12 Dmax: 44%
[2]
  Degradation of EED and EZH2^WT/EZH2^Y641N at 96 hr: complete degradation of EED and EZH2^WT/EZH2^Y641N
His-tagged EED
  EED binding (TR-FRET IC50): equally potent binders of EED
Caco-2
  Caco-2 permeability: below the limit of detection of the assay
Caco-2; from the donor compartment, cell lysate, and assay well
  Percent recovery in Caco-2 assay: 79–106%
[4]
  PROTAC concentration at maximum peak height of ternary complex TR-FRET signal: around 1 μM
  Ternary complex TR-FRET signal, in words: much weaker compared to UNC6852
H3K27me3
  Decrease in H3K27me3 levels: 85%
DB cells [1]
  Reduction of cell growth compared to DMSO: 46%
DB cells [1]; read-out: Proliferation EC50 after 9 days, 0.01 – 10 μM, 9 days
  EC50: 2600 ± 1900 nM
DB cells [1]; read-out: Proliferation EC50 after 12 days, 0.01 – 10 μM, 12 days
  EC50: 790 ± 530 nM
DB cells [8]
  Loss in cell viability: ~30%
